Source: PubChem (The Scripps Research Institute Molecular Screening Center)
Hits are enriched below; roughly 3.2% of the tested compounds scored in any of these assays.
TRPML3 ag = agonists of human TRPML3 channel. Q8TDD5. HEK293 TRPML3-YFP, Fluo-8 calcium fluorescence; 100% = the carbachol control signal. activation, % at 3 µM. 220,000 compounds, 0.29% hits. AID 1448;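 active means activation above its plate's cutoff, the mean activation of the plate's test wells plus 3 SD, cut at about 12% in these data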;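 further: 0% = DMSO only wells and 100% = carbachol wells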
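Test system – HEK293 line with stable expression of human TRPML3-YFP channel · Control set – carbachol 87 µM final as high control (100%), DMSO as low control (0%) · Signal – Fluo-8 calcium dye fluorescence, ex 470-495, em 515-575 nm · Incubation – 1-h 37 °C dye load, 5-s basal, 120-s post-compound reads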
CHO parental Ca = counter-screen: ATP calcium response change in parental CHO cells; parental CHO-K1, ATP-induced calcium, Fluo-8 fluorescence; inhibition, % at 5.6 µM; 330,000 compounds, 0.63% hits; AID 463079;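 active means inhibition above that plate's mean sample inhibition plus 3 SD, cut at about 26% in these data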;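 further: 0% = ATP-challenged DMSO wells and 100% = DMSO wells without ATP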
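Material: Parental CHO cells | Reagent: ATP | Compound dosing: Single nominal dose of 5.6 µM per compound | Detection: Intracellular calcium via Fluo-8 no-wash fluorescent dye | Read-out: % inhibition of ATP-induced calcium mobilization | Benchmarks: Low control ATP plus DMSO, high control DMSO only | Replicates: Singlicate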
GPR7 antagonist = blocks human GPR7 receptor signaling. P48145. GPR7-expressing cells, fluorescence antagonist assay. inhibition, % at 4.4 µM. 290,000 compounds, 1.1% hits. AID 1861; in the data active means inhibition above about 16%, passing the limit was not always enough;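 further: cells stimulated with the agonist NPW; 0% = agonist with vehicle and 100% = vehicle without agonist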
Target sequence (P48145 whole entry, looked up): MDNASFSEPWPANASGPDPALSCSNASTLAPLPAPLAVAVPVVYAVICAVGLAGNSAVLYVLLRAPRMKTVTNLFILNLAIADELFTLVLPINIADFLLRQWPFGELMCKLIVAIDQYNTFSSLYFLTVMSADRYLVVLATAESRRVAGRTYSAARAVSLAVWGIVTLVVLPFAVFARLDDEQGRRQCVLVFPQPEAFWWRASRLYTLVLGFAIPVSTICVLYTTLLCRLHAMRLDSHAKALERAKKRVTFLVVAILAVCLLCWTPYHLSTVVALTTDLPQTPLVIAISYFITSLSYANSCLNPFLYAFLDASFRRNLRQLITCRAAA
OX1R antag-1 = OX1R (human) antagonism | OX1R-expressing cells, FRET antagonist read-out | inhibition, % at 6.6 µM | 330,000 compounds, 1.8% hits; in the data active means inhibition mostly above about 38%, no sharp cut-off; inactive means mostly below about 40%;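 further: 0% = agonist challenge alone and 100% = reference antagonist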
Target sequence (O43613 whole entry, looked up): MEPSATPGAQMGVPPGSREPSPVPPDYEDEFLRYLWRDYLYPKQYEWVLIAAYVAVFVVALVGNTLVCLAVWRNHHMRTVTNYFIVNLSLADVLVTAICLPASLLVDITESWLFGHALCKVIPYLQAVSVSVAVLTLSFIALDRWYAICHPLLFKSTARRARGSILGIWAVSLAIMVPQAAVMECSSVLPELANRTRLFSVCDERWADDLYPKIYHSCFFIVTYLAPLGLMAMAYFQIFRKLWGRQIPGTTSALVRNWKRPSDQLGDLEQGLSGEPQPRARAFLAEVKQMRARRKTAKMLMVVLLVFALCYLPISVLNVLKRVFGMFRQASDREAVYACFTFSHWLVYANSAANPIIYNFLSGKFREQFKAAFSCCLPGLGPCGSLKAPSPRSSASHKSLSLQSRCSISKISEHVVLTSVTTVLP
OX1R antag-2 = blocks the human orexin 1 receptor | CHO/OX1R cells, Fluo-8 calcium fluorescence, orexin A | 330,000 compounds, 0.43% hits | inhibition, % at 5 µM | AID 434989;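 active means inhibition above its plate's threshold, mean inhibition of all tested compounds on the plate plus 3 SD, cut at about 37% in these data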;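 further: 0% = orexin A challenge wells and 100% = SB-334867-A antagonist wells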
TRPN1 ag = zebrafish TRPN1 (NompC) channel agonism; HEK293 zebrafish TRPN1-YFP, Fluo-8 calcium fluorescence; 100% = response to 87 µM carbachol; activation, % at 3 µM; 220,000 compounds, 0.18% hits;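 active means activation above its plate's cutoff, the mean activation of test wells on that plate plus 3 SD, cut at about 19% in these data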;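 further: 0% = DMSO alone and 100% = 87 µM carbachol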
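Control set: carbachol 87 µM as high control, DMSO as low control; system: HEK293 stable line with zebrafish TRPN1-YFP; read-out: % activation versus carbachol response; detection: intracellular calcium fluorescence with Fluo-8; doses: single test compound dose, 3 µM nominal, 0.3% DMSO; schedule: dye 1 h 37 °C plus 30 min RT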
OX1R Fluo8 conf = confirmation of human orexin 1 receptor antagonists | AID 492963 | shares compounds with OX1R antag-2 | inhibition, % at 5 µM | 1,100 compounds, 38% hits | CHO/OX1R cells, orexin A calcium Fluo-8 fluorescence; in the data active means inhibition above about 29%;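 further: 0% = agonist challenge alone and 100% = reference antagonist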
CHO Ca triplic = counter-screen: parental CHO calcium response change, triplicate; shares compounds with OX1R antag-2; parental CHO-K1, ATP-induced calcium, Fluo-8 fluorescence; inhibition, % at 5.6 µM; 1,100 compounds, 9.3% hits; AID 492965;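 active means inhibition above a per-plate limit, the mean inhibition of that plate's test compounds plus 3 SD, cut at about 25% in these data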;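 further: 0% = ATP challenge with DMSO and 100% = DMSO without ATP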
OX1R HTRF confirm = OX1R (human) antagonism, HTRF confirmed; AID 492964; inhibition, % at 6.6 µM; shares compounds with OX1R antag-1; OX1R-expressing cells, HTRF antagonist assay; 1,800 compounds, 49% hits; in the data active means inhibition above about 55%;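 further: CHO cells expressing OX1R stimulated with orexin A at about EC80; 0% = agonist challenge alone and 100% = reference antagonist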
CHO-K1 HTRF = counter-screen: parental CHO-K1 HTRF response | shares compounds with OX1R antag-1 | parental CHO-K1 cells, HTRF counterscreen | inhibition, % at 6.6 µM | 1,800 compounds, 48% hits; in the data active means inhibition above about 17%;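 further: 0% = agonist challenge with vehicle and 100% = vehicle alone without agonist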
Starred values were filed as active, the others as inactive; . = no result shown.

SMILES | TRPML3 ag | CHO parental Ca | GPR7 antagonist | OX1R antag-1 | OX1R antag-2 | TRPN1 ag | OX1R Fluo8 conf | CHO Ca triplic | OX1R HTRF confirm | CHO-K1 HTRF
O=S(=O)(c1ccc2c(c1)C(O)c1ccccc1CC2)C(F)(F)F (stereo unspecified) | . | 13 | . | 34* | 52* | . | 20 | 17 | 34 | 1
COc1ccccc1C(=O)Nc1nc2cc3c(cc2s1)OCCO3 | 1 | 7 | -27 | 106* | 39 | 0 | 51* | -6 | 95* | 4
COc1cc(C(=O)OCC(=O)N2CCCC2=O)cc(OC)c1C | . | -6 | . | 3 | 8 | . | . | . | . | .
Cc1cnc(NC(=O)c2ccc(-c3nc4ccccc4s3)o2)s1 | 0 | -27 | -9 | 106* | 82* | -1 | 83* | -8 | 101* | 10
CCOc1cc(C(=O)Nc2cc3c(cc2N2CCOCC2)n(C)c(=O)n3C)cc(OCC)c1OCC | . | -23 | -10 | 22 | -14 | . | . | . | . | .
CCOc1ccccc1C(=O)Nc1ccc2nc3n(c(=O)c2c1)CCCCC3 | . | -25 | -1 | 91* | 94* | . | 79* | 1 | 93* | 11
CCc1cc(C(=O)OCC(=O)N2CCC(c3ccccc3)=N2)sc1C | . | -7 | -34 | 80* | 54* | . | 78* | -4 | 92* | 2
Cc1ccccc1N(CC(=O)NC1CCCC1)C(=O)c1oc(C(C)(C)C)cc1C | 0 | -21 | 6 | 93* | 38 | 1 | 57* | -9 | 86* | 2
OC(CN1c2ccccc2Sc2ccccc21)Cn1nnc2ccccc21 (stereo unspecified) | 0 | -20 | -2 | 63* | 42 | 1 | 31* | -13 | 52 | 1
CCOC(=O)c1[nH]ncc1CN1CCCC(C(=O)c2ccc(C(C)(C)C)cc2)C1 (stereo unspecified) | 1 | -22 | -4 | 30 | -19 | 2 | . | . | . | .
Nc1c(C(=O)c2ccc(Br)s2)oc2ccccc12 | 0 | -24 | -16 | 77* | 27 | 0 | 15 | -2 | 57* | 5
COc1cc(NC(=O)[C@H]2CCCN2S(=O)(=O)c2cccc3cccnc23)cc(OC)c1OC | . | -19 | . | 41 | -15 | . | . | . | . | .
COc1ccc2oc(=Nc3cc(F)ccc3F)c(C(N)=O)cc2c1 | 0 | 4 | 7 | 87* | 27 | -1 | 43* | 1 | 75* | 11
O=C(CSc1ccc(-c2ccccc2)nn1)c1cccs1 | 1 | -7 | -5 | 102* | 50* | 0 | 99* | -4 | 90* | -4
CCOc1ccc(NC(=O)Nc2ccc3nsnc3c2)cc1 | 6 | 2 | -2 | 18 | 1 | 8 | . | . | . | .
O=C(Nc1ccc([N+](=O)[O-])cn1)c1cccnc1 | . | -5 | 8 | 28 | -3 | . | . | . | . | .
Cc1cc(SCC(=O)OC(C)C(=O)N(C)c2ccccc2)nc2ccccc12 (stereo unspecified) | . | -26 | . | 38* | 48* | . | 15 | 1 | 61* | 0
COc1ccc(CN2C(=NC(=O)C3CCCO3)SC3CS(=O)(=O)CC32)cc1OC (stereo unspecified) | . | -8 | -9 | 5 | -4 | . | . | . | . | .
Cc1cc(-c2ccccc2)nc2cc(C(=O)OC(C)C)nn12 | . | -12 | -11 | 2 | -22 | . | . | . | . | .
c1ccc2nc3c(nc2c1)CCCC3 | . | -3 | -22 | -3 | -10 | . | . | . | . | .
CCOC(=O)N1CCN(C(=O)CSc2ccc(-c3ccccc3)nn2)CC1 | 0 | -10 | -20 | 92* | 26 | 0 | 27 | 3 | 82* | -2
Nc1nonc1N/N=C\c1ccccc1 | 0 | 4 | -8 | 13 | -9 | 0 | . | . | . | .
Clc1ccc(-c2c[n+](Cc3ccc(Br)cc3)c3n2CCCCC3)cc1 | 0 | -18 | -1 | 13 | -16 | -1 | . | . | . | .
CCOc1ccc2nc(NC(=O)C3CCCN(S(=O)(=O)c4cccs4)C3)sc2c1 (stereo unspecified) | 0 | -15 | -16 | 84* | 52* | 0 | 36* | -9 | 62* | 8
Cc1ccc(NC2CCCN(C(=O)c3cn(C)c4ccccc34)C2)cc1C (stereo unspecified) | . | -14 | -6 | 80* | 27 | . | 23 | -12 | 90* | 2
SMILES | TRPML3 ag | CHO parental Ca | GPR7 antagonist | OX1R antag-1 | OX1R antag-2 | TRPN1 ag | OX1R Fluo8 conf | CHO Ca triplic | OX1R HTRF confirm | CHO-K1 HTRF
COc1ccc(NC(=O)c2ccc(NC(=O)COC(=O)c3cnc(C)cn3)cc2)cc1 | . | 2 | . | 11 | 31 | . | 4 | 12 | . | .
CC1(C)Nc2ccccc2C(=O)N1c1ccccc1 | . | -7 | -8 | -2 | -9 | . | . | . | . | .
CCOc1ccc(N(CC(=O)NC2CCCCC2)S(=O)(=O)c2ccccc2)cc1 | . | -29 | 9 | 15 | -34 | . | . | . | . | .
COc1ccc(NC(=O)[C@H](C)NC(=O)[C@@H]2Cc3ccccc3CN2C(=O)OC(C)(C)C)cc1 | . | -23 | -10 | 18 | -11 | . | . | . | . | .
CS(=O)(=O)c1ccc(C(=O)Nc2cccc(-c3nc4ccccc4[nH]3)c2)cc1 | . | -9 | -15 | 72* | 29 | . | 21 | -5 | 63* | 8
O=S(=O)(c1ccc2[nH]ccc2c1)N1CCCCCC1 | . | -15 | -2 | 0 | -16 | . | . | . | . | .
Oc1ccccc1-c1cc(C(F)(F)C(F)F)[nH]n1 | 1 | -10 | 6 | 14 | 13 | 2 | . | . | . | .
COC(=O)c1ccc(NC(=S)NNC(=O)c2ccccc2)cc1 | 1 | -10 | 5 | 7 | 28 | 0 | 4 | 7 | . | .
CCOC(=O)C1=C(COC(=O)c2ccc3ccccc3c2O)NC(=O)NC1C (stereo unspecified) | . | -18 | . | 104* | 101* | . | 100* | -28 | 91* | -22
COc1cc(/C=C2\C(=N)N3N=CSC3=NC2=O)cc(Br)c1OC(=O)c1ccco1 | -1 | 0 | -10 | -2 | -4 | -1 | . | . | . | .
CC1CCCCN1S(=O)(=O)c1ccccc1[N+](=O)[O-] (stereo unspecified) | 6 | -13 | -3 | 19 | -10 | 0 | . | . | . | .
O=C(NC(Cc1c[nH]c2ccccc12)C(=O)N/N=C/c1ccc(Cl)cc1)c1cccs1 (stereo unspecified) | 1 | -5 | 2 | 98* | 48* | 1 | 64* | 8 | 81* | -1
O=c1oc2ccccc2cc1-c1nc2c(s1)CCc1ccccc1-2 | 0 | -11 | -4 | 25 | -11 | 0 | . | . | . | .
